Source: ChEMBL document CHEMBL4715736, “Identification of anticancer agents based on the thieno[2,3-b]pyridine and 1H-pyrazole molecular scaffolds” (2016)

Key:
Type in all cases: functional
[1] = test system: RPMI-8226; assay: Growth inhibition of human RPMI-8226 cells assessed as cell growth at 0.01 uM incubated for 48 hrs by sulforhodamine B assay relative to control; details: read-out: Activity
[2] = test system: HCC 2998; assay: Growth inhibition of human HCC 2998 cells assessed as cell growth at 0.01 uM incubated for 48 hrs by sulforhodamine B assay relative to control; details: read-out: Activity
Outline: (§1)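 NCI Developmental Therapeutics Program NCI60 panel. Compounds that were active in the 10 µM one-dose screen went on to dose–response testing. Growth at each concentration is expressed relative to untreated control (100%). GI50 (concentration giving 50% of maximal inhibition of proliferation) and TGI (concentration giving total growth inhibition) were derived from the curves.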

[3] = test system: HCT-15; assay: Growth inhibition of human HCT-15 cells assessed as cell growth at 0.01 uM incubated for 48 hrs by sulforhodamine B assay relative to control; details: read-out: Activity
[4] = test system: MDA-MB-435; assay: Growth inhibition of human MDA-MB-435 cells assessed as cell growth at 0.01 uM incubated for 48 hrs by sulforhodamine B assay relative to control; details: read-out: Activity
[5] = test system: A498; assay: Growth inhibition of human A498 cells assessed as cell growth at 0.01 uM incubated for 48 hrs by sulforhodamine B assay relative to control; details: read-out: Activity; outline: as §1
[6] = test system: Hs-578T; assay: Growth inhibition of human Hs-578T cells assessed as cell growth at 0.01 uM incubated for 48 hrs by sulforhodamine B assay relative to control; details: read-out: Activity
[7] = test system: MDA-MB-468; assay: Growth inhibition of human MDA-MB-468 cells assessed as cell growth at 0.01 uM incubated for 48 hrs by sulforhodamine B assay relative to control; details: read-out: Activity
[8] = test system: SF-539; assay: Growth inhibition of human SF-539 cells assessed as cell growth at 0.1 uM incubated for 48 hrs by sulforhodamine B assay relative to control; details: read-out: Activity
[9] = test system: NCI/ADR-RES; assay: Growth inhibition of human NCI/ADR-RES cells assessed as cell growth at 0.1 uM incubated for 48 hrs by sulforhodamine B assay relative to control; details: read-out: Activity
[10] = test system: ACHN; assay: Growth inhibition of human ACHN cells assessed as cell growth at 0.1 uM incubated for 48 hrs by sulforhodamine B assay relative to control; details: read-out: Activity
[11] = test system: T47D; assay: Growth inhibition of human T47D cells assessed as cell growth at 0.1 uM incubated for 48 hrs by sulforhodamine B assay relative to control; details: read-out: Activity
[12] = test system: CCRF-CEM; assay: Growth inhibition of human CCRF-CEM cells assessed as cell growth at 1 uM incubated for 48 hrs by sulforhodamine B assay relative to control; details: read-out: Activity; outline: as §1
[13] = test system: SR; assay: Growth inhibition of human SR cells assessed as cell growth at 1 uM incubated for 48 hrs by sulforhodamine B assay relative to control; details: read-out: Activity
[14] = test system: HOP-92; assay: Growth inhibition of human HOP-92 cells assessed as cell growth at 1 uM incubated for 48 hrs by sulforhodamine B assay relative to control; details: read-out: Activity
[15] = test system: HCC 2998; assay: Growth inhibition of human HCC 2998 cells assessed as cell growth at 1 uM incubated for 48 hrs by sulforhodamine B assay relative to control; details: read-out: Activity; outline: as §1
[16] = test system: OVCAR-3; assay: Growth inhibition of human OVCAR-3 cells assessed as cell growth at 1 uM incubated for 48 hrs by sulforhodamine B assay relative to control; details: read-out: Activity
[17] = test system: NCI/ADR-RES; assay: Growth inhibition of human NCI/ADR-RES cells assessed as cell growth at 1 uM incubated for 48 hrs by sulforhodamine B assay relative to control; details: read-out: Activity
[18] = test system: SN12C; assay: Growth inhibition of human SN12C cells assessed as cell growth at 1 uM incubated for 48 hrs by sulforhodamine B assay relative to control; details: read-out: Activity
[19] = test system: K562; assay: Growth inhibition of human K562 cells assessed as cell growth at 100 uM incubated for 48 hrs by sulforhodamine B assay relative to control; details: read-out: Activity
[20] = test system: HOP-62; assay: Growth inhibition of human HOP-62 cells assessed as cell growth at 100 uM incubated for 48 hrs by sulforhodamine B assay relative to control; details: read-out: Activity
[21] = test system: SF-539; assay: Growth inhibition of human SF-539 cells assessed as cell growth at 100 uM incubated for 48 hrs by sulforhodamine B assay relative to control; details: read-out: Activity
[22] = test system: Malme-3M; assay: Growth inhibition of human Malme-3M cells assessed as cell growth at 100 uM incubated for 48 hrs by sulforhodamine B assay relative to control; details: read-out: Activity
[23] = test system: SK-MEL-28; assay: Growth inhibition of human SK-MEL-28 cells assessed as cell growth at 100 uM incubated for 48 hrs by sulforhodamine B assay relative to control; details: read-out: Activity
[24] = test system: SK-MEL-5; assay: Growth inhibition of human SK-MEL-5 cells assessed as cell growth at 100 uM incubated for 48 hrs by sulforhodamine B assay relative to control; details: read-out: Activity
[25] = test system: SK-OV-3; assay: Growth inhibition of human SK-OV-3 cells assessed as cell growth at 100 uM incubated for 48 hrs by sulforhodamine B assay relative to control; details: read-out: Activity
[26] = test system: 786-0; assay: Growth inhibition of human 786-0 cells assessed as cell growth at 100 uM incubated for 48 hrs by sulforhodamine B assay relative to control; details: read-out: Activity
[27] = test system: A498; assay: Growth inhibition of human A498 cells assessed as cell growth at 100 uM incubated for 48 hrs by sulforhodamine B assay relative to control; details: read-out: Activity; outline: as §1
[28] = test system: ACHN; assay: Growth inhibition of human ACHN cells assessed as cell growth at 100 uM incubated for 48 hrs by sulforhodamine B assay relative to control; details: read-out: Activity
[29] = test system: HT-29; assay: Growth inhibition of human HT-29 cells incubated for 48 hrs by sulforhodamine B assay
Outline: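 NCI60 panel at the NCI Developmental Therapeutics Program. Only compounds active in the 10 µM screen went to dose-response testing. GI50, the concentration giving 50% of maximal inhibition of proliferation, and TGI, the concentration giving total growth inhibition, were derived from the dose-response curves.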

[30] = test system: U-251; assay: Growth inhibition of human U-251 cells incubated for 48 hrs by sulforhodamine B assay
Outline: (§2)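 NCI DTP 60-line human tumour panel. Dose-response curves were run only for ligands active in the initial 10 µM screen. GI50 (concentration giving 50% of maximal inhibition of proliferation) and TGI (concentration giving total growth inhibition) were derived from these curves.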

[31] = test system: T47D; assay: Growth inhibition of human T47D cells incubated for 48 hrs by sulforhodamine B assay; details: for CC50: read-out: LC50 (the source's name); outline: as §2
[32] = test system: NCI-H23; assay: Growth inhibition of human NCI-H23 cells assessed as cell growth at 0.01 uM incubated for 48 hrs by sulforhodamine B assay relative to control; details: read-out: Activity
[33] = test system: NCI-H23; assay: Growth inhibition of human NCI-H23 cells assessed as cell growth at 1 uM incubated for 48 hrs by sulforhodamine B assay relative to control; details: read-out: Activity
[34] = test system: PC-3; assay: Growth inhibition of human PC-3 cells assessed as cell growth at 1 uM incubated for 48 hrs by sulforhodamine B assay relative to control; details: read-out: Activity
[35] = test system: UACC-62; assay: Growth inhibition of human UACC-62 cells assessed as cell growth at 100 uM incubated for 48 hrs by sulforhodamine B assay relative to control; details: read-out: Activity

Compound	growth at 0.01 µM [1]	growth at 0.01 µM [2]	growth at 0.01 µM [3]	growth at 0.01 µM [4]	growth at 0.01 µM [5]	growth at 0.01 µM [6]	growth at 0.01 µM [7]	growth at 0.1 µM [8]	growth at 0.1 µM [9]	growth at 0.1 µM [10]	growth at 0.1 µM [11]	growth at 1 µM [12]	growth at 1 µM [13]	growth at 1 µM [14]	growth at 1 µM [15]	growth at 1 µM [16]	growth at 1 µM [17]	growth at 1 µM [18]	growth at 100 µM [19]	growth at 100 µM [20]	also measured
CCc1ccccc1NC(=O)c1sc2nc3c(cc2c1N)C(=O)CCC3	100%	100%	93%	92%	80%	93%	91%	93%	88%	92%	102%	8%	20%	35%	56%	12%	21%	40%	13%	-22%	growth at 100 µM [21]: -34%; growth at 100 µM [22]: -5%; growth at 100 µM [23]: 11%; growth at 100 µM [24]: 2%; growth at 100 µM [25]: -4%; growth at 100 µM [26]: -17%; growth at 100 µM [27]: -10%; growth at 100 µM [28]: 10%; GI50 [29]: 0.372 µM; LC50 [29]: > 100 µM; TGI [29]: 29.5 µM; GI50 [30]: 0.499 µM; LC50 (concentration killing 50% of cells) [30]: > 100 µM; TGI [30]: 29.1 µM; GI50 [31]: 0.431 µM; TGI [31]: ≥ 100 µM; CC50 [31]: > 100 µM
Cc1ccc(NC(=O)c2sc3nc4c(cc3c2N)C(=O)CCC4)cc1C	99%	99%	95%	95%	89%	93%	95%	90%	102%	95%	97%	7%	25%	29%	57%	3%	39%	41%	-4%	28%	growth at 100 µM [21]: 7%; growth at 100 µM [22]: 28%; growth at 100 µM [23]: 25%; growth at 100 µM [24]: -57%; growth at 100 µM [25]: 8%; growth at 100 µM [26]: 20%; growth at 100 µM [27]: -17%; growth at 100 µM [28]: 12%; GI50 [29]: 0.399 µM; LC50 [29]: > 100 µM; TGI [29]: ≥ 100 µM; GI50 [30]: 0.68 µM; LC50 (concentration killing 50% of cells) [30]: > 100 µM; TGI [30]: ≥ 100 µM; GI50 [31]: 0.444 µM; TGI [31]: ≥ 100 µM; CC50 [31]: > 100 µM
CCc1cccc(C)c1NC(=O)c1sc2nc3c(cc2c1N)C(=O)CCC3	101%	99%	93%	92%	80%	93%	91%	89%	99%	97%	91%	16%	17%	39%	55%	10%	33%	45%	-52%	28%	growth at 0.01 µM [32]: 99%; growth at 1 µM [33]: 42%; growth at 1 µM [34]: 31%; growth at 100 µM [21]: 2%; growth at 100 µM [22]: -1%; growth at 100 µM [23]: 11%; growth at 100 µM [24]: -78%; growth at 100 µM [35]: 14%; growth at 100 µM [26]: 11%; growth at 100 µM [27]: -16%; growth at 100 µM [28]: 5%; GI50 [30]: 0.57 µM; LC50 (concentration killing 50% of cells) [30]: > 100 µM; TGI [30]: > 100 µM; GI50 [31]: 0.517 µM; TGI [31]: ≥ 100 µM; CC50 [31]: > 100 µM
